Measured values from ChEMBL document CHEMBL1154352, “Toll-like receptor 7 selective synthetic oligoribonucleotide agonists: synthesis and structure-activity relationship studies” (J Med Chem, 2009).
The source made the active and inactive calls. The calls are words filed in the database; no cut-off is given here.

Columns and labels:
[1] = target: T1, Toll-like receptor 9 (Mus musculus) (UniProt Q9EQU3); experiment: Activation of mouse TLR9 expressed in HEK293 assessed as induction of NF-kappaB activity reporter gene assay; format: cell-based
T1 sequence (whole entry): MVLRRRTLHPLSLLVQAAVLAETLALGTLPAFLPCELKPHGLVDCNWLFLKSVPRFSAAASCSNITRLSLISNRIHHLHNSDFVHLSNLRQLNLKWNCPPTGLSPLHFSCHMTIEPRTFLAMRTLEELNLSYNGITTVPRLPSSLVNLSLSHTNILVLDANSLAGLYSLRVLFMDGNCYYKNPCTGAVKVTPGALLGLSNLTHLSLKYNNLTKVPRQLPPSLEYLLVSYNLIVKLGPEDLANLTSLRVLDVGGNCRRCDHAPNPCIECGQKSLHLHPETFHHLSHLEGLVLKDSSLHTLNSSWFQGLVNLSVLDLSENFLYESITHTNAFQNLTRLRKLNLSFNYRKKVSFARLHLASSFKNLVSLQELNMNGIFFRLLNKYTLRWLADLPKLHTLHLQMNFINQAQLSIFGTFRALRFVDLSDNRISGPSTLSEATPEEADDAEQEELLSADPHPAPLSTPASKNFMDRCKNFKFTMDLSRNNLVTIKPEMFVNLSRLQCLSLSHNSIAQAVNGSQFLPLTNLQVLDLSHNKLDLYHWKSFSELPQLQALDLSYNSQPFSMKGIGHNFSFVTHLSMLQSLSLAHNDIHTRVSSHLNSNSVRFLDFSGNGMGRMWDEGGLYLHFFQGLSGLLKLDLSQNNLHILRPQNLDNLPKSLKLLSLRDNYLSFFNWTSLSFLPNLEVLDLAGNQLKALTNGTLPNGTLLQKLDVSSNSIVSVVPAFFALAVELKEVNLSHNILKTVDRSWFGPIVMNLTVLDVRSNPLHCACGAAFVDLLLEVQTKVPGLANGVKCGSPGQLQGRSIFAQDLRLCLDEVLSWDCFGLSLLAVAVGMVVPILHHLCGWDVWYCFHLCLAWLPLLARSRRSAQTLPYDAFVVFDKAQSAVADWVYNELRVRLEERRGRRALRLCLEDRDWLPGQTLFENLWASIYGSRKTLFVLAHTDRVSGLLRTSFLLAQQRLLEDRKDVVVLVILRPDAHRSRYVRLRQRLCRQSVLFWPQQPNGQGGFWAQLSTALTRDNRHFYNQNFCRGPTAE

[2] = test system: PBMC; experiment: Immunomodulatory activity in human PBMC assessed as induction of IL12 at 100 ug/ml after 24 hrs; format: functional, cell-based
How it was run: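 Human PBMCs plated at 5 × 10^6 cells/mL; compounds dissolved in PBS added at various concentrations, 37 °C for 24 h. Supernatant cytokines/chemokines quantified with human Luminex multiplex kit.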

[3] = test system: Splenocyte; experiment: Immunomodulatory activity in C57BL/6 mouse splenocytes bearing TLR7 receptor assessed as IL6 release at 100 ug/ml after 24 hrs by ELISA; format: functional, cell-based
How it was run: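 C57BL/6 splenocytes in RPMI 1640 with 10% FBS, penicillin/streptomycin, 2 mM L-glutamine, plated at 5 × 10^6 cells/mL; compounds in PBS added, 37 °C for 24 h. Supernatant IL-12 and IL-6 by ELISA; representative of three independent experiments.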

[4] = Metabolic stability in human serum assessed as full length product remaining after 10 mins by HPLC; format: ADME, cell-free; settings: read-out: Stability
How it was run: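 About 0.5 A260 units compound in 1% human serum in PBS, 37 °C; aliquot taken at 10 min, analysed by anion-exchange HPLC for percent intact full-length product.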

[5] = organism: Homo sapiens; experiment: Ratio of human TLR7 activity to human TLR8 activity
How it was run: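 TLR7/TLR8 ratio computed from fold NF-κB (SEAP reporter) activation in HEK293 cells stably expressing human TLR7 versus TLR8, compounds at 50 μg/mL, 18 h exposure; representative of three independent experiments.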

SMILES | Activity [1] | Activity [2] [pg/mL] | Activity [3] | remaining at 10 min [4] [%] | Ratio [5]
Nc1ccn([C@@H]2O[C@H](CO)[C@@H](OP(=O)(S)OC[C@H]3O[C@@H](n4ccc(=O)[nH]c4=O)[C@H](O)[C@@H]3OP(=O)(S)OC[C@H]3O[C@@H](n4ccc(=O)[nH]c4=O)[C@H](O)[C@@H]3OP(=O)(S)OC[C@H]3O[C@@H](n4ccc5c(=O)[nH]c(N)nc54)[C@H](O)[C@@H]3OP(=O)(S)OC[C@H]3O[C@@H](n4ccc(=O)[nH]c4=O)[C@H](O)[C@@H]3OP(=O)(S)OC[C@H]3O[C@@H](n4ccc5c(=O)[nH]c(N)nc54)[C@H](O)[C@@H]3OP(=O)(S)OC[C@H]3O[C@@H](n4cnc5c(N)ncnc54)[C@H](O)[C@@H]3OP(=O)(S)OC[C@H]3O[C@@H](n4ccc5c(=O)[nH]c(N)nc54)[C@H](O)[C@@H]3OP(=O)(S)OC[C@H]3O[C@@H](n4ccc(N)nc4=O)[C@H](O)[C@@H]3OP(=O)(S)OC[C@H]3O[C@@H](n4ccc(=O)[nH]c4=O)[C@H](O)[C@@H]3OP(=O)(S)OC[C@H]3O[C@@H](n4ccc(=O)[nH]c4=O)[C@H](O)[C@@H]3OP(=O)(S)OCC(O)COP(=O)(S)O[C@H]3[C@@H](O)[C@H](n4ccc(=O)[nH]c4=O)O[C@@H]3COP(=O)(S)O[C@H]3[C@@H](O)[C@H](n4ccc(=O)[nH]c4=O)O[C@@H]3COP(=O)(S)O[C@H]3[C@@H](O)[C@H](n4ccc(N)nc4=O)O[C@@H]3COP(=O)(S)O[C@H]3[C@@H](O)[C@H](n4ccc5c(=O)[nH]c(N)nc54)O[C@@H]3COP(=O)(S)O[C@H]3[C@@H](O)[C@H](n4cnc5c(N)ncnc54)O[C@@H]3COP(=O)(S)O[C@H]3[C@@H](O)[C@H](n4ccc5c(=O)[nH]c(N)nc54)O[C@@H]3COP(=O)(S)O[C@H]3[C@@H](O)[C@H](n4ccc(=O)[nH]c4=O)O[C@@H]3COP(=O)(S)O[C@H]3[C@@H](O)[C@H](n4ccc5c(=O)[nH]c(N)nc54)O[C@@H]3COP(=O)(S)O[C@H]3[C@@H](O)[C@H](n4ccc(=O)[nH]c4=O)O[C@@H]3COP(=O)(S)O[C@H]3[C@@H](O)[C@H](n4ccc(=O)[nH]c4=O)O[C@@H]3COP(=O)(S)O[C@H]3[C@@H](O)[C@H](n4ccc(N)nc4=O)O[C@@H]3CO)[C@H]2O)c(=O)n1 (stereo not given in full) | inactive | 1020 | Active | 85 | 19.3
Nc1ccn([C@@H]2O[C@H](CO)[C@@H](OP(=O)(S)OC[C@H]3O[C@@H](n4ccc(=O)[nH]c4=O)[C@H](O)[C@@H]3OP(=O)(S)OC[C@H]3O[C@@H](n4ccc5c(=O)[nH]c(N)nc54)[C@H](O)[C@@H]3OP(=O)(S)OC[C@H]3O[C@@H](n4cnc5c(N)ncnc54)[C@H](O)[C@@H]3OP(=O)(S)OC[C@H]3O[C@@H](n4ccc5c(=O)[nH]c(N)nc54)[C@H](O)[C@@H]3OP(=O)(S)OC[C@H]3O[C@@H](n4cnc5c(N)ncnc54)[C@H](O)[C@@H]3OP(=O)(S)OC[C@H]3O[C@@H](n4cnc5c(N)ncnc54)[C@H](O)[C@@H]3OP(=O)(S)OC[C@H]3O[C@@H](n4ccc5c(=O)[nH]c(N)nc54)[C@H](O)[C@@H]3OP(=O)(S)OC[C@H]3O[C@@H](n4ccc(N)nc4=O)[C@H](O)[C@@H]3OP(=O)(S)OC[C@H]3O[C@@H](n4ccc(=O)[nH]c4=O)[C@H](O)[C@@H]3OP(=O)(S)OC[C@H]3O[C@@H](n4ccc(=O)[nH]c4=O)[C@H](O)[C@@H]3OP(=O)(S)OCC(O)COP(=O)(S)O[C@H]3[C@@H](O)[C@H](n4ccc(=O)[nH]c4=O)O[C@@H]3COP(=O)(S)O[C@H]3[C@@H](O)[C@H](n4ccc(=O)[nH]c4=O)O[C@@H]3COP(=O)(S)O[C@H]3[C@@H](O)[C@H](n4ccc(N)nc4=O)O[C@@H]3COP(=O)(S)O[C@H]3[C@@H](O)[C@H](n4ccc5c(=O)[nH]c(N)nc54)O[C@@H]3COP(=O)(S)O[C@H]3[C@@H](O)[C@H](n4cnc5c(N)ncnc54)O[C@@H]3COP(=O)(S)O[C@H]3[C@@H](O)[C@H](n4cnc5c(N)ncnc54)O[C@@H]3COP(=O)(S)O[C@H]3[C@@H](O)[C@H](n4ccc5c(=O)[nH]c(N)nc54)O[C@@H]3COP(=O)(S)O[C@H]3[C@@H](O)[C@H](n4cnc5c(N)ncnc54)O[C@@H]3COP(=O)(S)O[C@H]3[C@@H](O)[C@H](n4ccc5c(=O)[nH]c(N)nc54)O[C@@H]3COP(=O)(S)O[C@H]3[C@@H](O)[C@H](n4ccc(=O)[nH]c4=O)O[C@@H]3COP(=O)(S)O[C@H]3[C@@H](O)[C@H](n4ccc(N)nc4=O)O[C@@H]3CO)[C@H]2O)c(=O)n1 (stereo not given in full) | inactive | 1750 | Active | 72 | 69
Nc1ccn([C@@H]2O[C@H](CO)[C@@H](OP(=O)(S)OC[C@H]3O[C@@H](n4ccc(=O)[nH]c4=O)[C@H](O)[C@@H]3OP(=O)(S)OC[C@H]3O[C@@H](n4ccc5c(=O)[nH]c(N)nc54)[C@H](O)[C@@H]3OP(=O)(S)OC[C@H]3O[C@@H](n4cnc5c(N)ncnc54)[C@H](O)[C@@H]3OP(=O)(S)OC[C@H]3O[C@@H](n4ccc(N)nc4=O)[C@H](O)[C@@H]3OP(=O)(S)OC[C@H]3O[C@@H](n4ccc5c(=O)[nH]c(N)nc54)[C@H](O)[C@@H]3OP(=O)(S)OC[C@H]3O[C@@H](n4cnc5c(N)ncnc54)[C@H](O)[C@@H]3OP(=O)(S)OC[C@H]3O[C@@H](n4ccc5c(=O)[nH]c(N)nc54)[C@H](O)[C@@H]3OP(=O)(S)OC[C@H]3O[C@@H](n4ccc(N)nc4=O)[C@H](O)[C@@H]3OP(=O)(S)OC[C@H]3O[C@@H](n4ccc(=O)[nH]c4=O)[C@H](O)[C@@H]3OP(=O)(S)OC[C@H]3O[C@@H](n4ccc(=O)[nH]c4=O)[C@H](O)[C@@H]3OP(=O)(S)OCC(O)COP(=O)(S)O[C@H]3[C@@H](O)[C@H](n4ccc(=O)[nH]c4=O)O[C@@H]3COP(=O)(S)O[C@H]3[C@@H](O)[C@H](n4ccc(=O)[nH]c4=O)O[C@@H]3COP(=O)(S)O[C@H]3[C@@H](O)[C@H](n4ccc(N)nc4=O)O[C@@H]3COP(=O)(S)O[C@H]3[C@@H](O)[C@H](n4ccc5c(=O)[nH]c(N)nc54)O[C@@H]3COP(=O)(S)O[C@H]3[C@@H](O)[C@H](n4cnc5c(N)ncnc54)O[C@@H]3COP(=O)(S)O[C@H]3[C@@H](O)[C@H](n4ccc5c(=O)[nH]c(N)nc54)O[C@@H]3COP(=O)(S)O[C@H]3[C@@H](O)[C@H](n4ccc(N)nc4=O)O[C@@H]3COP(=O)(S)O[C@H]3[C@@H](O)[C@H](n4cnc5c(N)ncnc54)O[C@@H]3COP(=O)(S)O[C@H]3[C@@H](O)[C@H](n4ccc5c(=O)[nH]c(N)nc54)O[C@@H]3COP(=O)(S)O[C@H]3[C@@H](O)[C@H](n4ccc(=O)[nH]c4=O)O[C@@H]3COP(=O)(S)O[C@H]3[C@@H](O)[C@H](n4ccc(N)nc4=O)O[C@@H]3CO)[C@H]2O)c(=O)n1 (stereo not given in full) | inactive | 519 | Active | 75 | 50
